Assay results: ChEMBL document CHEMBL2086372 (ACS Med Chem Lett, 2012)
Activity calls are given as the source filed them. The rule behind the calls is not given here.

Columns and labels:
Mus musculus [1] = experiment: Antidepressant activity in CD1 mouse assessed as decrease in immobility time at 0.5 mg/kg, ip after 15 mins by forced swim test relative to vehicle-treated control; format: functional, organism-based; design: dose 0.5 mg/kg
Method in brief: (§1)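 Mouse forced swimming test with immobility time as the read-out. Single ip doses were 0.012, 0.025, 0.05, 0.2 or 0.5 mg/kg, with fluoxetine 20 mg/kg ip as reference. Results are compared against vehicle-treated mice and given as means ± SEMs of 8–9 animals.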

Mus musculus [2] = experiment: Antidepressant activity in CD1 mouse assessed as decrease in immobility time at 0.05 mg/kg, ip after 15 mins by forced swim test relative to vehicle-treated control; format: functional, organism-based; design: dose 0.05 mg/kg; method in brief: as §1
[3] = biological target: T1, 5-hydroxytryptamine receptor 1A (Homo sapiens, UniProt P08908); experiment: Displacement of [3H]8-OH-DPAT from human 5HT1A receptor expressed in HeLa cells after 30 mins; format: cell-based
T1 sequence (P08908 whole entry): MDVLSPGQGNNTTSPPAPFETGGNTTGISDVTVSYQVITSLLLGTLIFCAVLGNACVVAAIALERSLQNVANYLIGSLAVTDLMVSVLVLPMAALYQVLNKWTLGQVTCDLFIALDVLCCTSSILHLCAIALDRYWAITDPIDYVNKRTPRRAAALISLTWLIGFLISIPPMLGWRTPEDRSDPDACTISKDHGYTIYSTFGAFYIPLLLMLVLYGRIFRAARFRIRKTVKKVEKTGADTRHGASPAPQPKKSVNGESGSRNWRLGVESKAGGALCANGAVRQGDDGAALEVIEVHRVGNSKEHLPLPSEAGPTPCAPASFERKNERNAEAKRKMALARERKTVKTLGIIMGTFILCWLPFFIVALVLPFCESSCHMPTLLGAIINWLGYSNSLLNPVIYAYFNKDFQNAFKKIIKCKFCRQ
Method in brief: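 pKi is derived from displacement of [3H]-8-OH-DPAT binding at human cloned 5-HT1A receptor. Values are means ± SEMs of 3–6 separate experiments.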

Mus musculus [4] = experiment: Antidepressant activity in CD1 mouse assessed as decrease in immobility time at 0.2 mg/kg, ip after 15 mins by forced swim test relative to vehicle-treated control; format: functional, organism-based; design: dose 0.2 mg/kg; method in brief: as §1
[5] = biological target: T2, Alpha-2C adrenergic receptor (Homo sapiens) (UniProt P18825); experiment: Agonist activity at human alpha2C adrenoceptor expressed in CHO cells assessed as extracellular acidification measured after 4 mins by cytosensor microphysiometric analysis relative to control; format: functional, cell-based
T2 sequence (whole entry): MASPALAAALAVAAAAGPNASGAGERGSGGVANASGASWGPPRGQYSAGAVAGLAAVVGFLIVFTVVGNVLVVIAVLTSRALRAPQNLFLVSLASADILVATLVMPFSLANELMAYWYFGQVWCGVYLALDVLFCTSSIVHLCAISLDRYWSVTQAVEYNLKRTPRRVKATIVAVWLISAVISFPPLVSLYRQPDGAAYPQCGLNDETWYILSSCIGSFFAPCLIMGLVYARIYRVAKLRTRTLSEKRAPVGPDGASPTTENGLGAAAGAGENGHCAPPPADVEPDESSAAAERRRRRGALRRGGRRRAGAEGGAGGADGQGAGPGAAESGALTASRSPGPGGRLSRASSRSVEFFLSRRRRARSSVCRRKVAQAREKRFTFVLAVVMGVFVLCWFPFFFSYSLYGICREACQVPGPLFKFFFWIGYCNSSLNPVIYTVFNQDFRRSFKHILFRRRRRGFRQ
Method in brief: (§2)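 Binding and functional assays run on CHO cells expressing recombinant human α2-AR subtypes. Functional read-outs are agonist potency (pEC50) with intrinsic activity (ia), or antagonist pKb. Affinity is reported as pKi. Values are means ± SEMs of 3–6 separate experiments.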

[6] = biological target: T3, Alpha-2B adrenergic receptor (Homo sapiens) (UniProt P18089); details: CHO
T3 sequence (whole entry): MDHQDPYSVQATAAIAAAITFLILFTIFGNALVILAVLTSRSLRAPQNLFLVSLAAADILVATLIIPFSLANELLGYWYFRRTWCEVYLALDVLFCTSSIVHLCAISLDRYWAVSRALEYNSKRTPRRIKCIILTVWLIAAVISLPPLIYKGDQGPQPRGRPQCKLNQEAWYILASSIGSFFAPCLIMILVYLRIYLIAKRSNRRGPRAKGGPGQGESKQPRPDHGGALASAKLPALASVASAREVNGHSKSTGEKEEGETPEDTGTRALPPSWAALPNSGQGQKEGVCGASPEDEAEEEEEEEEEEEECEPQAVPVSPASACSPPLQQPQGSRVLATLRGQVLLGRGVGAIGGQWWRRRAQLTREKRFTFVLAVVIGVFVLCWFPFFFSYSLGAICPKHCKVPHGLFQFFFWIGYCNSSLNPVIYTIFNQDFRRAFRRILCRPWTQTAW

[7] = biological target: T4, Alpha-2A adrenergic receptor (Homo sapiens) (UniProt P08913); details: CHO
T4 sequence (whole entry): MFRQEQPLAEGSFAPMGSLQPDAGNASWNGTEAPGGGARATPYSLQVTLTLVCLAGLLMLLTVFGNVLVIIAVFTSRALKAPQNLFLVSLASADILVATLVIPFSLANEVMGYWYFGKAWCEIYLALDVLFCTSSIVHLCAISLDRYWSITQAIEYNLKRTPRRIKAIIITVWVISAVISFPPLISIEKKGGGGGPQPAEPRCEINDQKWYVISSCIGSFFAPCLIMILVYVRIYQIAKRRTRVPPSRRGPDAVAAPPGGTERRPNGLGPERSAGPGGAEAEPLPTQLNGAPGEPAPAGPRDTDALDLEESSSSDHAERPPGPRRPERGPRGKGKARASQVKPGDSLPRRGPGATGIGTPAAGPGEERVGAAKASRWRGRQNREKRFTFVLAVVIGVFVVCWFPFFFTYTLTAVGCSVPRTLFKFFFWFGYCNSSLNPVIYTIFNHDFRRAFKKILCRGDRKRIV

[8] = biological target: T5, 5-hydroxytryptamine receptor 1A (Homo sapiens) (UniProt P08908); details: HeLa
T5 sequence (whole entry): T1 sequence (P08908 whole entry)

Mus musculus [9] = experiment: Antidepressant activity in CD1 mouse assessed as decrease in immobility time at 0.025 mg/kg, ip after 15 mins by forced swim test relative to vehicle-treated control; format: functional, organism-based; design: dose 0.025 mg/kg; method in brief: as §1
Mus musculus [10] = experiment: Antidepressant activity in CD1 mouse assessed as decrease in immobility time at 0.012 mg/kg, ip after 15 mins by forced swim test relative to vehicle-treated control; format: functional, organism-based; design: dose 0.012 mg/kg; method in brief: as §1
Mus musculus [11] = experiment: Antidepressant activity in CD1 mouse assessed as decrease in immobility time at 0.025 mg/kg, ip administered 15 mins prior to coadministration with yohimbine measured after 15 mins by forced swim test relative to vehicle-treated control; format: functional, organism-based; design: dose 0.025 mg/kg
Method in brief: (§3)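 Forced swimming test in mice using 0.025 mg/kg ip test dose. It was combined with the 5-HT1A antagonist WAY 100635 (0.1 mg/kg, sc) or with the α2 antagonist yohimbine (1.250 mg/kg, ip). Each antagonist was also given alone. Immobility time is the read-out, given as means ± SEMs of 7–8 animals.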

Mus musculus [12] = experiment: Antidepressant activity in CD1 mouse assessed as decrease in immobility time at 0.025 mg/kg, ip administered 30 mins prior to coadministration with WAY100635 measured after 15 mins by forced swim test relative to vehicle-treated control; format: functional, organism-based; design: dose 0.025 mg/kg; method in brief: as §3
Mus musculus [13] = experiment: Effect on morphine-dependence in CD1 mouse assessed as decrease in naloxone-precipitated jumping at 0.025 mg/kg, ip administered chronically 15 mins prior to each morphine challenge relative to vehicle-treated control; format: functional, organism-based; design: dose 0.025 mg/kg
Method in brief: (§4)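 Acquisition of morphine dependence in mice, tested with repeated ip dosing (racemate 0.05 mg/kg, enantiomers 0.025 mg/kg). Withdrawal was precipitated by naloxone. Scored signs were jumping frequency and somatic signs (rearing, forepaw tremors, teeth chatter). Groups were compared with vehicle and with the morphine group.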

Mus musculus [14] = experiment: Effect on morphine-dependence in CD1 mouse assessed as decrease in naloxone-precipitated forepaw tremors at 0.025 mg/kg, ip administered acutely 15 mins prior to naloxone challenge relative to vehicle-treated control; format: functional, organism-based; design: dose 0.025 mg/kg
Method in brief: as §4, with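 “Expression” for “Acquisition”, “a single acute” for “repeated”, “dose” for “dosing”, “naloxone in control and morphine-treated mice.” for “naloxone.”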

Mus musculus [15] = experiment: Effect on morphine-dependence in CD1 mouse assessed as decrease in naloxone-precipitated teeth chatter at 0.025 mg/kg, ip administered chronically 15 mins prior to each morphine challenge relative to vehicle-treated control; format: functional, organism-based; design: dose 0.025 mg/kg; method in brief: as §4
[16] = biological target: T6, Alpha-2A adrenergic receptor (Homo sapiens, UniProt P08913); experiment: Displacement of [3H]RX821002 from human alpha2A adrenoceptor expressed in CHO cells after 30 mins by scintillation counting; format: cell-based; method in brief: as §2
T6 sequence (P08913 whole entry): T4 sequence (whole entry)

Mus musculus [17] = experiment: Effect on morphine-dependence in CD1 mouse assessed as decrease in naloxone-precipitated teeth chatter at 0.025 mg/kg, ip administered acutely 15 mins prior to naloxone challenge relative to vehicle-treated control; format: functional, organism-based; design: dose 0.025 mg/kg
Method in brief: as §4, with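 “Expression” for “Acquisition”, “a single acute” for “repeated”, “dose” for “dosing”, “naloxone in control and morphine-treated mice.” for “naloxone.”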

[18] = biological target: T7, Alpha-2C adrenergic receptor (Homo sapiens, UniProt P18825); experiment: Agonist activity at human alpha2C adrenoceptor expressed in CHO cells assessed as extracellular acidification measured after 4 mins by cytosensor microphysiometric analysis; format: functional, cell-based; method in brief: as §2
T7 sequence (P18825 whole entry): T2 sequence (whole entry)

Mus musculus [19] = experiment: Effect on morphine-dependence in CD1 mouse assessed as decrease in naloxone-precipitated rearing at 0.025 mg/kg, ip administered acutely 15 mins prior to naloxone challenge relative to vehicle-treated control; format: functional, organism-based; design: dose 0.025 mg/kg
Method in brief: as §4, with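 “Expression” for “Acquisition”, “a single acute” for “repeated”, “dose” for “dosing”, “naloxone in control and morphine-treated mice.” for “naloxone.”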

Mus musculus [20] = experiment: Effect on morphine-dependence in CD1 mouse assessed as decrease in naloxone-precipitated forepaw tremors at 0.025 mg/kg, ip administered chronically 15 mins prior to each morphine challenge relative to vehicle-treated control; format: functional, organism-based; design: dose 0.025 mg/kg; method in brief: as §4
Mus musculus [21] = experiment: Effect on morphine-dependence in CD1 mouse assessed as decrease in naloxone-precipitated jumping at 0.025 mg/kg, ip administered acutely 15 mins prior to naloxone challenge relative to vehicle-treated control; format: functional, organism-based; design: dose 0.025 mg/kg
Method in brief: as §4, with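 “Expression” for “Acquisition”, “a single acute” for “repeated”, “dose” for “dosing”, “naloxone in control and morphine-treated mice.” for “naloxone.”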

[22] = biological target: T8, Alpha-2B adrenergic receptor (Homo sapiens, UniProt P18089); experiment: Agonist activity at human alpha2B adrenoceptor expressed in CHO cells assessed as extracellular acidification measured after 4 mins by cytosensor microphysiometric analysis
T8 sequence (P18089 whole entry): T3 sequence (whole entry)

[23] = biological target: T8, Alpha-2B adrenergic receptor; experiment: Displacement of [3H]RX821002 from human alpha2B adrenoceptor expressed in CHO cells after 30 mins by scintillation counting; format: cell-based; method in brief: as §2
[24] = biological target: T7, Alpha-2C adrenergic receptor; experiment: Displacement of [3H]RX821002 from human alpha2C adrenoceptor expressed in CHO cells after 30 mins by scintillation counting; format: cell-based; method in brief: as §2
Mus musculus [25] = experiment: Effect on morphine-dependence in CD1 mouse assessed as decrease in naloxone-precipitated rearing at 0.025 mg/kg, ip administered chronically 15 mins prior to each morphine challenge relative to vehicle-treated control; format: functional, organism-based; design: dose 0.025 mg/kg; method in brief: as §4

C=CCc1ccccc1OC(C)C1=NCCN1 (racemic) [ALLYPHENYLINE]
Activity (Mus musculus [1]): inactive | Activity (Mus musculus [2]): Active | Ki [3]: 28.2 nM | Activity (Mus musculus [4]): Active | Intrinsic activity [5]: 0.9 | pEC50 [6]: inactive | pKb [7]: 7.4 | pD2 [8]: 6.86 | Activity (Mus musculus [9]): Active | Activity (Mus musculus [10]): inactive

CC(Oc1c(Cl)cccc1Cl)C1=NCCN1 (centres undefined) [LOFEXIDINE]
Ki [3]: 126 nM

C=CCc1ccccc1O[C@@H](C)C1=NCCN1
Activity (Mus musculus [11]): inactive | Ki [3]: 35.5 nM | Intrinsic activity [5]: 0.9 | Activity (Mus musculus [12]): inactive | pKb [7]: 7.8 | pD2 [8]: 7.19

C[C@@H](Oc1ccccc1CC1CC1)C1=NCCN1
Activity (Mus musculus [13]): Active | Activity (Mus musculus [14]): Active | Activity (Mus musculus [15]): Active | Activity (Mus musculus [11]): inactive | Ki [3]: 39.8 nM | Ki [16]: 44.7 nM | Intrinsic activity [5]: 0.75 | Activity (Mus musculus [17]): Active | Activity (Mus musculus [12]): inactive | EC50 [18]: 316 nM | Activity (Mus musculus [19]): Active | Activity (Mus musculus [20]): Active | Activity (Mus musculus [21]): Active | EC50 [22]: 3980 nM | Ki [23]: 339 nM | Ki [24]: 234 nM | Activity (Mus musculus [25]): Active
